Assay [1] can be described thus: Antiinflammatory activity in mouse RAW264.7 cells assessed as inhibition of LPS-induced NO production pretreated for 30 mins followed by LPS stimulation for 24 hrs by Griess assay. The class given is functional, cell-based. Put shortly: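 Cells seeded at 5 × 10^4 per well, grown 24 h, pretreated 30 min, then stimulated with 500 ng/mL LPS for 24 h; 0.5% DMSO vehicle in all wells; LPS-only and unstimulated blanks included; L-NIL as positive control. Medium reacted with Griess reagent, absorbance at 540 nm; IC50 reported.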
Background: The Griess reaction detects nitrite, a stable product of nitric oxide.

Assay [2] concerns RAW264.7. Briefly: Inhibition of LPS-induced NF-kappaB (unknown origin) transactivation expressed in mouse RAW264.7 cells at 20 uM pretreated for 30 mins followed by LPS stimulation for 6 hrs by luciferase reporter gene assay. The class given is cell-based. Particulars: Homo sapiens. Put shortly:
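RAW 264.7/NF-κB-luc cells (RAW 264.7 stably carrying an NF-κB-driven luciferase reporter), kept in DMEM with 10% FBS, penicillin/streptomycin and 500 μg/mL G418. Seeded at 5 × 10^5 per well for 24 h, then compound for 30 min before LPS 500 ng/mL for 6 h; DMSO 0.5% vehicle, PDTC 20 μM positive control. Firefly luminescence read on lysates; means ± SD of three independent experiments.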
A general note: In a reporter assay the amount or activity of a reporter protein is the signal.

For assay [3], the system named is Mus musculus. Nature of the assay: Antiinflammatory activity in TPA-induced ear edema BALB/c mouse model assessed as reduction in epidermal hyperplasia applied topically pretreated for 30 mins followed by TPA exposure measured after 4 hrs by hematoxylin and eosin staining based light microscopic method. Format: functional, tissue-based. Put shortly: (§1)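 Right ear pretreated topically (2.5, 5, 10 mg/mL) 30 min before TPA for 4 h; left ear acetone only; 1% hydrocortisone as positive control. Ears fixed in 4% paraformaldehyde, paraffin-embedded, cut at 4 μm, H&E stained; representative area examined qualitatively by light microscopy at 200×; n = 8 mice per group.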

Assay [4] deals with Mus musculus. Briefly: Antiinflammatory activity in BALB/c mouse assessed as inhibition of TPA-induced ear edema applied topically pretreated for 30 mins followed by TPA exposure measured after 4 hrs. Format: functional. Put shortly:
(§2)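 Topical dosing of right ear at 2.5, 5 or 10 mg/mL, 30 min before TPA; left ear given acetone only as solvent control; 1% hydrocortisone as positive control. Mice killed 4 h after TPA, 7 mm central punches taken from both ears and weighed; edema rate (%) = [(weight right − weight left)/weight left] × 100%. n = 8 mice per group.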

In assay [5] the test system is Mus musculus. Nature of the assay: Antiinflammatory activity in TPA-induced ear edema BALB/c mouse model assessed as reduction in inflammatory cell infilteration applied topically pretreated for 30 mins followed by TPA exposure measured after 4 hrs by hematoxylin and eosin staining based light microscopic method. The class given is functional, tissue-based. Put shortly:
as §1

The subject of assay [6] is RAW264.7. Nature of the assay: Inhibition of NF-kappaB in mouse RAW264.7 cells assessed as reduction in LPS-induced TNF-alpha level pretreated for 30 mins followed by LPS stimulation for 24 hrs by ELISA. The class given is cell-based. Put shortly: (§3)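 Pretreatment at 0.3, 1, 3 or 9 μM for 30 min, then LPS 500 ng/mL for 24 h; culture supernatant assayed for TNF-α and IL-6 by ELISA kits; means ± SD of three independent experiments.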
On the technique in general: ELISA stands for enzyme-linked immunosorbent assay.

In assay [7] the test system is RAW264.7. Briefly: Inhibition of NF-kappaB in mouse RAW264.7 cells assessed as reduction in LPS-induced degradation of IkappaB-alpha pretreated for 30 mins followed by LPS stimulation for 1 hr by Western blot analysis. The class given is cell-based. Put shortly:
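Serum-starved (12 h) cells pretreated 30 min at 2.5, 5 or 10 μM or 0.5% DMSO, then LPS 500 ng/mL for 1 h; Western blot for IκB-α and phospho-IκB-α (1:1000, 4 °C overnight), ECL, β-tubulin loading control; bands quantified from three independent experiments.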

The subject of assay [8] is Mus musculus. Nature of the assay: Antiinflammatory activity in TPA-induced ear edema BALB/c mouse model assessed as reduction in inflammatory cell infilteration at 10 mg/ml applied topically pretreated for 30 mins followed by TPA exposure measured after 4 hrs by hematoxylin and eosin staining based light microscopic method. The class given is functional, tissue-based. Put shortly:
as §1

Assay [9] concerns Mus musculus. Nature of the assay: Antiinflammatory activity in TPA-induced ear edema BALB/c mouse model assessed as reduction in epidermal hyperplasia at 10 mg/ml applied topically pretreated for 30 mins followed by TPA exposure measured after 4 hrs by hematoxylin and eosin staining based light microscopic method. Format: functional, tissue-based. Put shortly:
as §1

For assay [10], the system named is RAW264.7. Nature of the assay: Inhibition of LPS-induced NF-kappaB (unknown origin) transactivation expressed in mouse RAW264.7 cells pretreated for 30 mins followed by LPS stimulation for 6 hrs by luciferase reporter gene assay. Format: cell-based. The conditions noted are these: Homo sapiens. Put shortly:
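RAW 264.7 line stably carrying NF-κB-driven firefly luciferase, maintained with 500 μg/mL G418; seeded 5 × 10^5 per well, 24 h, pretreated 30 min at 2.5–20 μM, then 500 ng/mL LPS for 6 h; 0.5% DMSO vehicle; 20 μM PDTC positive control. Lysate luminescence read; three independent experiments, means ± SD.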

Assay [11] deals with RAW264.7. Nature of the assay: Inhibition of NF-kappaB in mouse RAW264.7 cells assessed as reduction in LPS-induced IL-6 level pretreated for 30 mins followed by LPS stimulation for 24 hrs by ELISA. The class given is cell-based. Put shortly: as §3
The target of assay [12] is Transcription factor p65 (Mus musculus) (UniProt Q04207). Briefly: Inhibition of LPS-induced NF-kappaB p65 subunit translocation into nucleus of mouse RAW264.7 cells at 10 uM pretreated for 30 mins followed by LPS stimulation for 3 hrs by DAPI staining based immunofluorescence assay. The class given is cell-based. Put shortly:
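Cells at 1 × 10^5/mL plated overnight, pretreated 30 min, then LPS 500 ng/mL for 3 h; fixed in 4% formaldehyde, permeabilized with 1% Triton X-100, blocked in 5% BSA, anti-p65 (1:100) overnight at 4 °C, Alexa 594 secondary, DAPI nuclei. High-content imaging; nuclear minus cytoplasmic fluorescence; three independent experiments.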

In assay [13] the test system is Mus musculus. Nature of the assay: Antiinflammatory activity in BALB/c mouse assessed as inhibition of TPA-induced ear edema at 10 mg/ml applied topically pretreated for 30 mins followed by TPA exposure measured after 4 hrs. The class given is functional. Put shortly: as §2
For assay [14], the system named is RAW264.7. Nature of the assay: Inhibition of NF-kappaB in mouse RAW264.7 cells assessed as reduction in LPS-induced COX2 expression at 1 to 9 uM pretreated for 30 mins followed by LPS stimulation for 12 hrs by Western blot analysis. The class given is cell-based. Put shortly: (§4)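 Cells 5 × 10^5 per well grown 24 h, serum-starved 12 h, pretreated 30 min, then LPS 500 ng/mL for 12 h. Lysates protein-normalized by BCA, 10% SDS-PAGE, PVDF, anti-iNOS or anti-COX-2 (1:1000) overnight at 4 °C, ECL detection; β-tubulin loading control.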

The test system of assay [15] is RAW264.7. Briefly: Inhibition of NF-kappaB in mouse RAW264.7 cells assessed as reduction in LPS-induced iNOS protein expression pretreated for 30 mins followed by LPS stimulation for 12 hrs by Western blot analysis. Format: cell-based. Put shortly:
as §4

The source made the active and inactive calls. The calls are words filed in the database; no cut-off is given here.

Chain of Transcription factor p65 (Mus musculus) (Q04207 whole entry): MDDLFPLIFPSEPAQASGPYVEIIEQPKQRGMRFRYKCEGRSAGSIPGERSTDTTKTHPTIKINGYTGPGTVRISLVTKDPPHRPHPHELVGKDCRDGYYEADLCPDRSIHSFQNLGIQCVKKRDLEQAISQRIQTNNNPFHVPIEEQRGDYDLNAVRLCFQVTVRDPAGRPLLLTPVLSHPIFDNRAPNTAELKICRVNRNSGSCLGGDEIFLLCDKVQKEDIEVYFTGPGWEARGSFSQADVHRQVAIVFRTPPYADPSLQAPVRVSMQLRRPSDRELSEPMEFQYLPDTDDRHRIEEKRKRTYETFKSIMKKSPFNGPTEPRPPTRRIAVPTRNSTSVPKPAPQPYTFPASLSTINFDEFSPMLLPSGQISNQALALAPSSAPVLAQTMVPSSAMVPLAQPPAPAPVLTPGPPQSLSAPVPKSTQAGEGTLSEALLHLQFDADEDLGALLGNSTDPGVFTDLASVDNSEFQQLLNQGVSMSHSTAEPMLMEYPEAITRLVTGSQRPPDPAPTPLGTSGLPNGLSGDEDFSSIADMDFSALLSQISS

As for `C=C1[C@H]2C[C@H]2[C@]2(C)[C@H](O)[C@@]3(OC)OC(=O)C(C)=C3C[C@@H]12`, the IC50 in [1] is over 50 µM.
For the compound `S=C(S)N1CCCC1`, in the assay on RAW264.7 [2], the inhibition result was “Active”.
As to `C=C1[C@H]2C[C@H]2[C@]2(C)C[C@@H]3OC(=O)C(C)=C3C[C@]12O` [SARCANDRALACTONE A], in assay [1], the IC50 was over 50 µM.
As for `C[C@]12CCC(=O)C=C1CC[C@@H]1[C@@H]2[C@@H](O)C[C@@]2(C)[C@H]1CC[C@]2(O)C(=O)CO` [HYDROCORTISONE], the result in the assay with Mus musculus [3] and in the assay on Mus musculus [5] was Active. Further, the “inhibition (INH)” value in the assay on Mus musculus [4] is 56.33%.
As for `C=C1[C@H]2C[C@H]2[C@]2(C)C=C3OC(=O)C(C)=C3C[C@@H]12` [CHLORANTHALACTONE A], the IC50 in assay [1] is 33.2 µM.
On the same count and under the same terms, in the case of `C=C1[C@H]2C[C@H]2[C@]2(C)[C@H](O)[C@]3(OC)OC(=O)C(C)=C3C[C@@H]12` it was over 50 µM; in that of `CC(=N)NCCCC[C@H](N)C(=O)O` [L-NIL], 7.5 µM.
As to `C=C1[C@H]2C[C@H]2[C@]2(C)C=C3OC(=O)C(C)=C3[C@H](OC(C)=O)[C@@H]12`, the inhibition result with RAW264.7 [6], in the assay on RAW264.7 [7], with RAW264.7 [10], with Mus musculus [4], with RAW264.7 [11] and in the assay with RAW264.7 [15] was “Dose-dependent effect” in each case. The IC50 in assay [1] turned out to be 1.4 µM. In addition, the outcome with Mus musculus [8] and with Mus musculus [9] was Active. For the same compound, the inhibition result (in assay [12]; in the assay with RAW264.7 [14]) was “Active” in each case. In addition, the inhibition at 10000 µg/mL in the assay on Mus musculus [13] worked out at 23.5%.
On to `C=C1[C@H]2C[C@H]2[C@]2(C)C=C3OC(=O)C(C)=C3C[C@@]12O`, for which the IC50 in assay [1] is over 50 µM.
Still for that read-out and setting: next, `C=C1[C@H]2C[C@H]2[C@@]2(C)[C@H]1CC1=C(C)C(=O)O[C@@]1(O)[C@H]2O`: 35.4 µM; `CC1=C2CC3=C(CO)[C@H]4C[C@H]4[C@]3(C)C[C@@H]2OC1=O` [CHLORAJAPOLIDE C]: over 50 µM; `C=C1[C@H]2C[C@H]2[C@]2(C)C[C@@H]3OC(=O)C(C)=C3C[C@@H]12`: over 50 µM.

What is called IC50 is the concentration that inhibits the measured activity by half. In general, inhibition refers to the change of the read-out against control, counted positive when it falls.
